For the test, the target named is GABA-A receptor; anion channel. As to the kind of experiment: Concentration to inhibit [3H]flunitrazepam binding to rat cerebral cortical membrane. The method, boiled down: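 Rat cerebral cortex homogenized in 50 mM Tris-HCl pH 7.4, centrifuged 20000g 20 min at 4 °C, washed three times, resuspended in 50 volumes. Triplicate incubations with [3H]flunitrazepam (~1 nM final) at 4 °C for 120 min, ended by GF/B filtration and ice-cold buffer washes. Nonspecific binding defined with 10 μM unlabeled flunitrazepam.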
Molecule `COc1ccc(-n2nc3c4ccccc4c[n+](Cc4ccccc4)c3c2[O-])cc1` gave an IC50 greater than 2000 nM. Then `[O-]c1c2c(nn1-c1ccc(Cl)cc1)c1ccccc1c[n+]2Cc1ccccc1`, with greater than 2000 nM. Take `Clc1c2ncc3ccccc3c2nn1-c1ccccc1`: the IC50 was greater than 2000 nM. Then `[O-]c1c2c(nn1-c1ccc(F)cc1)c1ccccc1c[n+]2Cc1ccccc1`, with greater than 2000 nM; and `Sc1c2ncc3ccccc3c2nn1-c1ccccc1`, with greater than 2000 nM; and `COc1ccc(-n2nc3c4ccccc4[nH]cc-3c2=O)cc1`, with 0.9 nM. Then `Oc1c2ncc3ccccc3c2nn1-c1ccc(Cl)cc1`, with greater than 2000 nM. Turning to `O=c1c2ncc3ccccc3c2[nH]n1-c1ccc(F)cc1`, the IC50 is greater than 2000 nM. The figure for `O=c1c2ncc3ccccc3c2[nH]n1-c1ccccc1` is greater than 2000 nM; for `COc1ccc(-n2[nH]c3c(ncc4ccccc43)c2=O)cc1` it is greater than 2000 nM. Then `c1ccc2c(c1)cnc1c3ccccc3[nH]c21`, with greater than 2000 nM; and `[O-]c1c2c(nn1-c1ccccc1)c1ccccc1c[n+]2Cc1ccccc1`, with greater than 2000 nM.

The term IC50 denotes the point on the concentration scale where inhibition reaches its midpoint. Low values mean greater potency, high ones weaker potency.

Values taken from ChEMBL document CHEMBL1125292, “Synthesis of novel 2-phenyl-2H-pyrazolo[4,3-c]isoquinolin-3-ols: topological comparisons with analogues of 2-phenyl-2,5-dihydropyrazolo[4,3-c]quinolin-3(3H)-ones at benzodiazepine receptors” (J Med Chem, 1992).
